pIC50: −log10 of the molar value. Ends that are not written are not given here.
Key:
[1] = target: T1, transporter associated with antigen processing (TAP) (Homo sapiens, UniProt Q03518+Q03519); experiment: Streptolysin O peptide transport assay; format: biochemical
T1 sequence (Q03518 1-748): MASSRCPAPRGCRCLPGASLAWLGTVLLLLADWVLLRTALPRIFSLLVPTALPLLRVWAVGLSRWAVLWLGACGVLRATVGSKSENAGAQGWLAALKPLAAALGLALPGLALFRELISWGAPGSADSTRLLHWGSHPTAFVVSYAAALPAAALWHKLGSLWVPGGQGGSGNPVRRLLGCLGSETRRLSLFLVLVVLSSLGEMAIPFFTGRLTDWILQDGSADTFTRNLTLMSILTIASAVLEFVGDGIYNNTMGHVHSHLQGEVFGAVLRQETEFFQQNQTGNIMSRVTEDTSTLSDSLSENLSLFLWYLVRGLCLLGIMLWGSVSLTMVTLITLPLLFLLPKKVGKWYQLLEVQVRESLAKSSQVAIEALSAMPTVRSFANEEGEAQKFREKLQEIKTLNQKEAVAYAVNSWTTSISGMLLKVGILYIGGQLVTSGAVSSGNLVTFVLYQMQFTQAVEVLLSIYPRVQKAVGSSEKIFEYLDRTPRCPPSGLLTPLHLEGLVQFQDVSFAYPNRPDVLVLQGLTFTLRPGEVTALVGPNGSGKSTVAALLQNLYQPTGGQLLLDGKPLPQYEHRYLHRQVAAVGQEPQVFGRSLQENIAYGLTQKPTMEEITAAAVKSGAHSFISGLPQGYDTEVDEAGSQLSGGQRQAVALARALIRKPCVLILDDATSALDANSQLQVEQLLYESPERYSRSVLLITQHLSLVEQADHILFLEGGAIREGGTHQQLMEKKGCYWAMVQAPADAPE
T1 sequence (Q03519 1-686): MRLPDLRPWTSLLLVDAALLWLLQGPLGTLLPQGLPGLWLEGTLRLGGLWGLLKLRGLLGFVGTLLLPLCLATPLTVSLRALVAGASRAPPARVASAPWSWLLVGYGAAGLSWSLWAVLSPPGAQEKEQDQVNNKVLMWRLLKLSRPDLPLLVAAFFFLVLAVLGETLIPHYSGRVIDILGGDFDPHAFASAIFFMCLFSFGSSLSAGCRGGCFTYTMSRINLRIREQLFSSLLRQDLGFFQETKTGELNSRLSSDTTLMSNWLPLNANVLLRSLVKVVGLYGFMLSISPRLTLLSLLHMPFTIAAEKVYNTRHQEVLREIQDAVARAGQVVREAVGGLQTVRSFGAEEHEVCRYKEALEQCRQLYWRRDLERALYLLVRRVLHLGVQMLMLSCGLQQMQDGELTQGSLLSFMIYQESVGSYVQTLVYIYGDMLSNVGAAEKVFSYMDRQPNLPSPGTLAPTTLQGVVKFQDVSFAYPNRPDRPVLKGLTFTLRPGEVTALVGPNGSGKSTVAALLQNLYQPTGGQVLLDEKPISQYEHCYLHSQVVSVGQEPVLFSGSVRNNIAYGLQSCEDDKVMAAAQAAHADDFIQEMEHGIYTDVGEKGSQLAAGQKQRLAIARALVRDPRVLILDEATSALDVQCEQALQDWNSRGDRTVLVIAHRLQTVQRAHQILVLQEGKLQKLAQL
How it was run: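 TAP+ T1 TxB hybrid cells (10^6/sample; grown in RPMI 1640, 4 mM Hepes, 5% FCS, 3 mM l-glutamine) permeabilised with streptolysin O (15 U/ml) for 15 min on ice. Then 5 min at 37°C with 100 ng chloramine-T 125I-labelled reporter peptide, ATP (100 mM stock) and competitor peptide dilutions. TAP-negative T2 cells served as negative control. Duplicates; triplicates for T2 and uninhibited T1.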

HLA-A*0201 molecules = HLA-A*0201 molecules (Homo sapiens, UniProt P04439, D140Y/D185E/D98H/E176V/E277Q/G131W/G231S/I119V/I121R/I166T/I218V/L300P/L318F/N151K/N90K/P208A/P217A/Q86G/Q94H/R138H/R169H/T345S); experiment: Class I peptide-binding affinity assay

Sequence	pIC50 [1]	pIC50 (HLA-A*0201 molecules)
HPTLDKVLEV [HPTLDKVLEV]	3.45	–
KSADHPTLDKVLEV [KSADHPTLDKVLEV]	3.99	–
RTLDKVLEV [RTLDKVLEV]	4.35 to 4.52	7.40
PTLDKVLEV [PTLDKVLEV]	3.76	–

— publication PMC2193344 (The Journal of Experimental Medicine, 2001)
